Assay results published in ChEMBL document CHEMBL1909525, “Synthesis and anticonvulsant activity of novel 2,6-diketopiperazine derivatives. Part 1: perhydropyrrole[1,2-a]pyrazines” (Eur J Med Chem, 2011).

Columns and labels:
Mus musculus = experiment: Neurotoxicity in albino Carworth Farms No.1 mouse assessed as motor impairment at 300 mg/kg, ip after 0.5 hrs by rotarod test; format: toxicity, organism-based; parameters: dose 300 mg/kg, route intraperitoneal; settings: in vivo
In short: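 Rotorod neurotoxicity in mice at 6 r.p.m. Compound given i.p. (30, 100, 300 mg/kg) in 0.5% methylcellulose; tested at 30 min and 4 h. Impairment is inability to keep equilibrium on the rod for a given time; scored as impaired/tested.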

Rattus norvegicus = species on record: Rattus norvegicus; experiment: Inhibition of voltage-gated sodium channel in Wistar rat cerebral prefrontal coronal slices assessed as decrease of […] current-induced current amplitude at 100 uM after 5 mins by whole cell voltage clamp method (reference value: 8 +/- 2.3%); parameters: scale not given: the % may be the effect or the level left

O=C1NC(=O)[C@@H]2CCCN2[C@H]1c1ccccc1
Activity (Mus musculus): Non-toxic | Activity (Rattus norvegicus): 14.1%
